Test results as given in ChEMBL document CHEMBL3585281, “Antibacterial Labdane Diterpenoids from Vitex vestita” (2015).
≈ marks a conversion by molar mass, not a printed value.

Legend:
Type in all cases: functional
Listeria monocytogenes [1] = assay: Antibacterial activity against Listeria monocytogenes N783 after 18 hrs by agar dilution method; conditions: N783, 18 h
Outline: (§1)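 Agar-dilution MIC against Gram-positive strains. Compounds in DMSO, geometric dilutions giving final 100−0.75 mg/L in Mueller Hinton agar. Strains grown 18 h at 37 °C in trypticase soy broth, diluted in sterile water, spotted by Steers inoculator (about 1000 UFC/spot). Plates incubated 18 h at 37 °C; DMSO blank; ofloxacin positive control. MIC = lowest concentration with no visible growth.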

Staphylococcus aureus [2] = assay: Antibacterial activity against Staphylococcus aureus ATCC 9144 oxford after 18 hrs by agar dilution method; outline: as §1
Listeria monocytogenes [3] = assay: Antibacterial activity against Listeria monocytogenes N836 after 18 hrs by agar dilution method; conditions: N836, 18 h; outline: as §1
HCT-116 = assay: Cytotoxicity against human HCT116 cells assessed as growth inhibition at 10^-5 M after 72 hrs by MTS assay relative to control; conditions: HCT-116, 72 h, read-out: GI
Outline: (§2)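 Cells from ATCC; HCT-116 grown in RPMI 1640 and MRC5 in DMEM, each with 10% FCS and 1% glutamine, 37 °C, 5% CO2. Seeded at 2.5 × 10^3 cells/well, cultured 24 h, then exposed to compounds at 1 and 10 μM final for 72 h. MTS read-out, absorbance 490 nm; percent index from treated/control OD490 × 100, three experiments.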

Staphylococcus aureus [4] = assay: Antibacterial activity against Staphylococcus aureus CIP 5710 after 18 hrs by agar dilution method; conditions: CIP 5710, 18 h; outline: as §1
[5] = system: Staphylococcus intermedius; assay: Antibacterial activity against Staphylococcus intermedius N987 after 18 hrs by agar dilution method; conditions: N987, 18 h; outline: as §1
Bacillus cereus [6] = assay: Antibacterial activity against Bacillus cereus N190 after 18 hrs by agar dilution method; conditions: N190, 18 h; outline: as §1
[7] = system: Staphylococcus haemolyticus; assay: Antibacterial activity against Staphylococcus haemolyticus CIP 8156 after 18 hrs by agar dilution method; conditions: CIP 8156, 18 h; outline: as §1
Enterococcus faecium [8] = assay: Antibacterial activity against Enterococcus faecium N733 after 18 hrs by agar dilution method; conditions: N733, 18 h; outline: as §1
Enterococcus faecium [9] = assay: Antibacterial activity against Enterococcus faecium CIP 103014 after 18 hrs by agar dilution method; conditions: CIP 103014, 18 h; outline: as §1
Enterococcus faecalis [10] = assay: Antibacterial activity against Enterococcus faecalis CIP 103214 after 18 hrs by agar dilution method; conditions: CIP 103214, 18 h; outline: as §1
Listeria monocytogenes [11] = assay: Antibacterial activity against Listeria monocytogenes CIP 103575 after 18 hrs by agar dilution method; conditions: CIP 103575, 18 h; outline: as §1
Staphylococcus aureus [12] = assay: Antibacterial activity against Staphylococcus aureus CIP 53156 after 18 hrs by agar dilution method; conditions: CIP 53156, 18 h; outline: as §1
MRC5 = assay: Cytotoxicity against human MRC5 cells assessed as growth inhibition at 10^-5 M after 72 hrs by MTS assay relative to control; conditions: MRC5, 72 h, read-out: GI; outline: as §2
Bacillus cereus [13] = assay: Antibacterial activity against Bacillus cereus CIP 6624 after 18 hrs by agar dilution method; conditions: CIP 6624, 18 h; outline: as §1
Bacillus cereus [14] = assay: Antibacterial activity against Bacillus cereus N258 after 18 hrs by agar dilution method; conditions: N258, 18 h; outline: as §1
Enterococcus gallinarum = assay: Antibacterial activity against Enterococcus gallinarum N489 after 18 hrs by agar dilution method; conditions: N489, 18 h; outline: as §1
Enterococcus faecalis [15] = assay: Antibacterial activity against Enterococcus faecalis N520 after 18 hrs by agar dilution method; conditions: N520, 18 h; outline: as §1
Mammaliicoccus sciuri = assay: Antibacterial activity against Staphylococcus sciuri N993 after 18 hrs by agar dilution method; conditions: N993, 18 h; outline: as §1
Enterococcus avium = assay: Antibacterial activity against Enterococcus avium CIP 104053 after 18 hrs by agar dilution method; conditions: CIP 104053, 18 h; outline: as §1
[16] = system: Staphylococcus lugdunensis; assay: Antibacterial activity against Staphylococcus lugdunensis ATCC 43809 after 18 hrs by agar dilution method; conditions: ATCC 43809, 18 h; outline: as §1
[17] = system: Staphylococcus epidermidis; assay: Antibacterial activity against Staphylococcus epidermidis CIP 53124 after 18 hrs by agar dilution method; conditions: CIP 53124, 18 h; outline: as §1
Listeria monocytogenes [18] = assay: Antibacterial activity against Listeria monocytogenes N851 after 18 hrs by agar dilution method; conditions: N851, 18 h; outline: as §1
Bacillus cereus [19] = assay: Antibacterial activity against Bacillus cereus N349 after 18 hrs by agar dilution method; conditions: N349, 18 h; outline: as §1
[20] = system: Staphylococcus saprophyticus; assay: Antibacterial activity against Staphylococcus saprophyticus CIP 76125 after 18 hrs by agar dilution method; conditions: CIP 76125, 18 h; outline: as §1

Compound: CC1(C)CCC[C@]2(C)[C@@H]1CC[C@]1(CO)O[C@@H](C3=CC(=O)OC3O)C[C@H]12 (stereo not given in full)
- MIC (Listeria monocytogenes [1]): > 46 µM
- MIC (Staphylococcus aureus [2]): > 46 µM
- MIC (Listeria monocytogenes [3]): > 46 µM
- inhibition of growth at 10 µM (HCT-116): 84%
- MIC (Staphylococcus aureus [4]): > 46 µM
- MIC [5]: > 46 µM
- MIC (Bacillus cereus [6]): 23 µM (≈ 8.06 µg/mL)
- MIC [7]: > 46 µM
- MIC (Enterococcus faecium [8]): > 46 µM
- MIC (Enterococcus faecium [9]): > 46 µM
- MIC (Enterococcus faecalis [10]): > 46 µM
- MIC (Listeria monocytogenes [11]): > 46 µM
- MIC (Staphylococcus aureus [12]): > 46 µM
- inhibition of growth at 10 µM (MRC5): 92%
- MIC (Bacillus cereus [13]): 46 µM (≈ 16.1 µg/mL)
- MIC (Bacillus cereus [14]): 46 µM (≈ 16.1 µg/mL)
- MIC (Enterococcus gallinarum): > 46 µM
- MIC (Enterococcus faecalis [15]): > 46 µM
- MIC (Mammaliicoccus sciuri): > 46 µM
- MIC (Enterococcus avium): > 46 µM
- MIC [16]: > 46 µM
- MIC [17]: > 46 µM
- MIC (Listeria monocytogenes [18]): > 46 µM
- MIC (Bacillus cereus [19]): 46 µM (≈ 16.1 µg/mL)
- MIC [20]: > 46 µM
